From ChEMBL document CHEMBL1121834, “Aromatic retinoic acid analogues. Synthesis and pharmacological activity” (J Med Chem, 1981)

Assays:
Assay type in all cases: functional
[1] = target: T1, Ornithine decarboxylase (Mus musculus) (UniProt P00860); test: Inhibition of tumor promoter (TPA) -induced mouse epidermal ornithine decarboxylase (ODC) activity at 17 nmol dose level
T1 sequence (whole entry): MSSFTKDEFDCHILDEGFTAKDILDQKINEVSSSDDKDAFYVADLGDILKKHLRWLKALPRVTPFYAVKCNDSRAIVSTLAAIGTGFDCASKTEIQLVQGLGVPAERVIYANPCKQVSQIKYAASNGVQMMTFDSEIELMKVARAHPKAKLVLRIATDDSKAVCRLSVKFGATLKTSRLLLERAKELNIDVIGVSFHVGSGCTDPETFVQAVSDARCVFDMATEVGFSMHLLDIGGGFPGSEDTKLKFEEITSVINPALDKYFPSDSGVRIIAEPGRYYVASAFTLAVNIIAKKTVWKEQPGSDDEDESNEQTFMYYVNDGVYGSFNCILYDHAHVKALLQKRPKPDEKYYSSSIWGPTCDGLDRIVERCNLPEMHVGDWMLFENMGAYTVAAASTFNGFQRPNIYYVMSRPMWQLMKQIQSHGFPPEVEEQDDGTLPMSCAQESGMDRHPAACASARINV
Procedure, shortened: (§1)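 Retinoid applied topically to mouse skin 1 h before topical TPA (12-O-tetradecanoylphorbol 13-acetate) to induce epidermal ODC. Dorsal skin from each group of mice was pooled and ODC activity assayed in triplicate. Activity is expressed as % inhibition of TPA-induced ODC relative to TPA-only controls (mean ± SE over groups).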

[2] = target: T1, Ornithine decarboxylase (Mus musculus); test: Inhibition of tumor promoter (TPA) -induced mouse epidermal ornithine decarboxylase (ODC) activity at 170 nmol dose level; procedure, shortened: as §1
[3] = target: T1, Ornithine decarboxylase (Mus musculus); test: Inhibition of tumor promoter (TPA) -induced mouse epidermal ornithine decarboxylase (ODC) activity at 1.7 nmol dose level; procedure, shortened: as §1

SMILES | inhibition [1] [%] | inhibition [2] [%] | inhibition [3] [%]
CC1=C(/C=C/C(C)=C/C=C/c2ccccc2O)C(C)(C)CCC1 | 25 |  | 
CC1=C(/C=C/C(C)=C\C=C\c2ccccc2O)C(C)(C)CCC1 | 0 |  | 
CCOC(=O)c1ccc(/C=C(C)/C=C/C23OC2(C)CCCC3(C)C)cc1 (stereo unspecified) | 71 |  | 
CC1=C(/C=C/C(C)=C/C=C/c2ccccc2C(=O)O)C(C)(C)CCC1 | 7 |  | 

Second part, the compound after the results:

inhibition [1] [%] | inhibition [2] [%] | inhibition [3] [%] | SMILES
77 | 87 | 62 | CC1=C(/C=C/C(C)=C/c2ccc(C(=O)O)cc2)C(C)(C)CCC1
43 | 64 | 33 | CC1=C(/C=C/C(C)=C\c2ccc(C(=O)O)cc2)C(C)(C)CCC1
0 |  |  | CCOC(=O)c1ccc(/C=C(C)/C=C/C2=C(C)CCCC2(C)C)cc1C
